Assay outcomes from PubChem.
Ecoli WT expand – blocks growth of wild type E. coli BW25113 | OD600 absorbance | growth inhibition, % at 100 µM | actives 0.15% (n = 98,000);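 active means growth inhibition above about 50% at one test dose, limit read from the data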;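 further: growth measured after 20 h incubation at 37 °C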
Ecoli tolC – blocks growth of E. coli BW25113 tolC mutant; OD615; growth inhibition, % at 10 µM (by protocol); actives 2.2% (n = 65,000); AID 573;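 active means growth inhibition at or above a cutoff equal to the mean over every tested compound plus 3 SD, cut at about 60% in these data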;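 further: growth measured after 20 h incubation at 37 °C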
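Test system – E. coli BW25113 ΔtolC::kan, tolC deletion mutant strain · Detection – OD at 615 nm · Buffer or medium – LB with kanamycin 50 µg/mL · Times – 20 h compound exposure of bacteria at 37 °C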
E coli RNAP – Escherichia coli RNA polymerase inhibition. P0A8V2. E. coli RNA polymerase, fluorescence transcription assay. inhibition, %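 (tested at 10 µM)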. actives 0.2% (n = 62,000). AID 559; in the data active means inhibition above about 20%;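 further: 0% = enzyme without compound and 100% = no enzyme blank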
Target sequence (P0A8V2 whole entry, looked up): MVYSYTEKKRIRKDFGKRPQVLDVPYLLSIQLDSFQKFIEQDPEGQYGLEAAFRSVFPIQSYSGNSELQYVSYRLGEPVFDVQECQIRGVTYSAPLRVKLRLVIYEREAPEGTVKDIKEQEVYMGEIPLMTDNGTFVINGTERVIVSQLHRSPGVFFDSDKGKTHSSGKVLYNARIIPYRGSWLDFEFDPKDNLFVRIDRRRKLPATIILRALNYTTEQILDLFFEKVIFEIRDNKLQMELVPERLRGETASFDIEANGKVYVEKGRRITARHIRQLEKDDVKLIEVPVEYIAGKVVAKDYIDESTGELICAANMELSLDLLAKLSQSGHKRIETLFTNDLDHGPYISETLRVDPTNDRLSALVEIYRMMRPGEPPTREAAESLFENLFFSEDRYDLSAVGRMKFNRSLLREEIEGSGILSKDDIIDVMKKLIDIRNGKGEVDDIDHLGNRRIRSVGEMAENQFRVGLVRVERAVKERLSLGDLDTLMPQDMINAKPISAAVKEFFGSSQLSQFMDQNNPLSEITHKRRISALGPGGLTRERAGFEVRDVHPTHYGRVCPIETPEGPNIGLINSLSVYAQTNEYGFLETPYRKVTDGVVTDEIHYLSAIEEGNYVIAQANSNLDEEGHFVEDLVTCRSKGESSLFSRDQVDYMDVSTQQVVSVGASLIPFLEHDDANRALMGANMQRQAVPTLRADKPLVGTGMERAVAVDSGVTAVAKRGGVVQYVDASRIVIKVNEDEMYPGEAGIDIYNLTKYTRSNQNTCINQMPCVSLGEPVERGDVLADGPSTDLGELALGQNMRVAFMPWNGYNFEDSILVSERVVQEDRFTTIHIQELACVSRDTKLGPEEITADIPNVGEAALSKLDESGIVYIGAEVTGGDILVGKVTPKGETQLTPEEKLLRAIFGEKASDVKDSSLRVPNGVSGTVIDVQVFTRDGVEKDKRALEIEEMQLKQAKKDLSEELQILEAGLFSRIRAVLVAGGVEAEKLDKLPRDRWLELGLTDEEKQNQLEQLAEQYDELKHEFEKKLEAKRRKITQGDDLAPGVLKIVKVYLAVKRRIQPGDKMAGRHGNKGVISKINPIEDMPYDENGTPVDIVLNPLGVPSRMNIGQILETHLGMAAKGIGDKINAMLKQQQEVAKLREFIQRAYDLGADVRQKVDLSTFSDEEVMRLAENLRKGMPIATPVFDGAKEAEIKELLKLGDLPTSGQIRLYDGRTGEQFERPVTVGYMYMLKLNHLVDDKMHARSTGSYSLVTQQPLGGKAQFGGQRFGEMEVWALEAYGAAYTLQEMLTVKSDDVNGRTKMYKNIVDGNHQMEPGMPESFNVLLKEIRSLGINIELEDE
AP complement – alternative pathway complement inhibition, orthogonal assay; AID 1235; inhibition, % at 5 µM; actives 0.08% (n = 62,000); Human serum alternative complement pathway, LPS-coated ELISA, C3 deposition; tested in compound mixtures;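 active means inhibition above 30% in each of the two pooled mixtures holding the compound, so the lower value exceeds 30%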;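 further: 0% = serum in Mg-EGTA without compound and 100% = EDTA serum blank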
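Test system: human serum alternative complement pathway, C3 deposition on LPS-coated wells; also added: Plate-bound LPS; doses: 5 µM per compound in ten-compound mixtures; schedule: 1 h at 37 °C; detection: Anti-C3 ELISA, OD 450 nm; evaluation: percent inhibition of C3 deposition onto LPS; repeats: two pool placements per compound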
MMP-13 inhibitor – MMP13 (human) collagenase inhibition. P45452. MMP-13 fTHP FRET cleavage, Mca fluorescence. inhibition, % at 4 µM. actives 0.07% (n = 65,000). AID 570;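 active means inhibition above the mean of compound-free control plate wells plus 3 SD, cut at about 14% in these data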;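 further: 0% = DMSO wells and 100% = wells with reference MMP-13 inhibitor after basal subtraction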
HePTP inh – human HePTP phosphatase inhibition; P35236; recombinant HePTP phosphatase activity, OD absorbance; inhibition, % at 20 µM; actives 0.64% (n = 110,000); AID 521; in the data active means inhibition above about 50%;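 further: plate controls were vehicle for no effect and reference inhibitor for full effect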
Active calls of the source: *; x = not tested or not shown; ! = not active in a repeat. The entries come from a sample that favours hits as a whole.

SMILES	Ecoli WT expand	Ecoli tolC	E coli RNAP	AP complement	MMP-13 inhibitor	HePTP inh
CC1=NN(C(=O)c2cccc(Cl)c2)C(O)(c2cccnc2)C1 (stereo unspecified)	x	x	x	x	x	2
CC(C)c1ccc(/C=C2/C(=O)NN(c3ccc(F)cc3)C2=O)cc1	x	x	x	x	x	4
Cc1ccc(S(=O)(=O)NCCSc2nnnn2-c2cc(C)ccc2C)cc1	-11	68*	12	-14	-1	7
COc1cc([N+](=O)[O-])cc(/C=N/NC(=O)COc2c(Br)cc(Br)cc2Br)c1O	x	x	x	x	x	79*
CCOC(=O)CC(=O)Nc1ccccc1C(=O)OCC	x	x	x	x	x	8
O=C(c1ccc2c(c1)OCO2)N1CCN(c2ccc(Cl)cc2)CC1	-3	18	5	6	-8	102*!
Cc1ccc(-c2noc(CN(C(=O)c3cccc(Br)c3)C(C)C)n2)cc1	0	78*	-3	7	5	4
CCOC(=O)C1=C(C)NC(=O)NC1c1ccsc1 (stereo unspecified)	4	x	x	x	x	104*
CCCCOc1ccc(-c2cc(C(=O)O)c3ccccc3n2)cc1	x	x	x	x	x	6
O=C(Nc1ccc(Cl)cc1)NC1CCCC1Cc1ccco1 (stereo unspecified)	23	100*	-6	7	-14	4
O=C(Nc1nc(-c2ccccn2)cs1)c1ncc(Cl)c(Cl)c1Cl	0	x	x	x	x	x
C/C(=N/n1cnnc1)c1cccnc1	9	3	27*	x	-5	4
Cc1ccc2c(c1)NC(C)(C)c1sn(-c3ccc(Cl)c(F)c3)c(=S)c1-2	x	x	x	x	x	-1
COc1ccccc1/C=C1/C(=O)NC(=O)N(c2ccccc2OC)C1=O	x	x	x	x	x	1
Cc1ccc(C=C2C(=O)NC(=S)N(c3ccccc3Cl)C2=O)o1	x	x	x	x	x	65*
Cc1ccc2c(c1)C1C=CCC1C(C(=O)O)N2 (stereo unspecified)	x	-14	0	13	11	102*
Cc1ccc(C2CC(c3cccc(Br)c3)Nc3nnnn32)cc1 (stereo unspecified)	-9	67*	10	8	0	13
Cc1cc(C)n(C(=O)c2cc(=O)[nH]c3ccccc23)n1	x	x	x	x	x	-1
Cc1c(C(=O)OC2CCCC2C)[nH]c2c1C(=O)CCC2 (stereo unspecified)	-1	84*	4	18	5	7
COc1ccc(OC)c(NC(=O)c2ccc3c(c2)C(=O)N(c2cccc([N+](=O)[O-])c2)C3=O)c1	x	x	x	x	x	4
Cc1c(C(=O)OCCOc2ccccc2)[nH]c2c1C(=O)CCC2	-8	63*	4	3	0	-10
CCOc1cc(CNCCO)cc(Br)c1OCc1ccccc1Cl	48	x	x	x	x	x
Cc1ccc(C)c(-n2c(N)c(C(N)=O)sc2=S)c1	-1	12	40*	7	4	-2
CCOC(=O)CNc1cccc(NCC(=O)OCC)c1	x	x	x	x	x	-8
O=C(NCc1cccnc1)c1ccc(-c2ccccc2)cc1	x	x	x	x	x	-1
SMILES	Ecoli WT expand	Ecoli tolC	E coli RNAP	AP complement	MMP-13 inhibitor	HePTP inh
CCOc1ccc(OCCSc2nnnn2C2CCCCC2)cc1	-2	65*	9	5	-4	7
CC1(C)Cc2c(c(N3CCCC3)nc3sc4c(N5CCN(CCO)CC5)ncnc4c23)CO1	12	65*	6	-5	-12	4
CCOc1cc(S(=O)(=O)n2cc(-c3ccc(F)cc3)c(N)n2)cc(OCC)c1OCC	-7	63*	11	-2	-2	-1
Cc1[nH]nc(-c2ccc(O)cc2O)c1-c1ccc(Cl)cc1	30	100*	1	-9	4	-4
CN1/C(=C\C(=O)COc2ccc3c(c2)OCO3)C(C)(C)c2ccccc21	-28	89*	4	9	-2	0
CC(=O)C1=C(O)C(=O)N(c2nc3ccccc3s2)C1c1ccc(Cl)cc1Cl (stereo unspecified)	x	x	x	x	x	9
COc1ccc2nc(NC(=O)CSc3nc(C)cc(=O)[nH]3)sc2c1	-2	x	x	x	x	x
COc1ccc(N2C(=O)C3C(C2=O)N2CCCN2C3c2ccc(Cl)cc2)cc1 (stereo unspecified)	x	x	x	x	x	-4
O=C1NC(=O)N(c2ccc(Cl)cc2)C(=O)/C1=C/c1ccc(I)o1	x	x	x	x	x	96*
COc1ccc(-c2nnc(NC(=O)c3ccccc3C)o2)cc1	x	100*	5	10	1	1
CCN1CCN(S(=O)(=O)c2cc(OC)ccc2OC)CC1	5	-3	7	0	1	8
CC(C)c1ccc(C=Nc2ccc(Nc3ccccc3)cc2)cc1	x	x	x	x	x	6
CCOc1ccc(S(=O)(=O)Nc2ccc(Cl)cc2)cc1	x	x	x	x	x	14
C=CCc1cc(OC)ccc1OCC(O)CN1CCN(c2ccc(OC)cc2)CC1 (stereo unspecified)	12	26	-9	9	-8	9
Cn1c(CSc2nc3ccccc3s2)nc2ccccc21	-7	72*	5	-19	7	-8
Cc1ccc2nc(NC(=O)CNS(=O)(=O)c3ccc(Br)s3)sc2c1	-12	61*	7	12	1	4
COc1ccc(C(=O)NCC2CCCO2)cc1I (stereo unspecified)	x	x	x	x	x	-11
COc1ccc(N(CC(=O)Nc2ccccc2C)S(C)(=O)=O)cc1Cl	x	x	x	x	x	-8
Cc1ccc(-c2csc3ncnc(Sc4nnc(CN5CCCCCC5=O)o4)c23)cc1	5	61*	7	4	3	7
CCn1cc(C(=O)NCC2CCCO2)c(=O)c2cc(F)c(N3CCN(C)CC3)cc21 (stereo unspecified)	-5	10	6	x	-60	2
CCOc1ccc(N2C(=O)/C(=C/c3ccc(-c4cc([N+](=O)[O-])ccc4Cl)o3)C(=O)NC2=S)cc1	x	x	x	x	x	10
COc1ccc(C)cc1NC(=O)CSc1nnc(COc2ccccc2)n1Cc1ccco1	-13	76*	x	11	-1	6
Cc1[nH]n(-c2ccccc2)c(=O)c1/C=N/NC(=O)COc1ccc(C(C)(C)C)cc1	x	x	x	x	x	-19
CC(Cc1ccc(O)c(O)c1)C(C)Cc1ccc(O)c(O)c1 (stereo unspecified)	x	17	51*	-6	-7	-9
Cc1ccc2c(c1)[nH]c1c(N3CCN(Cc4ccccc4)CC3)ncnc12	-7	100*	3	-15	-20	1
SMILES	Ecoli WT expand	Ecoli tolC	E coli RNAP	AP complement	MMP-13 inhibitor	HePTP inh
O=C(O)c1cc(-c2ccc(/C=C3/Sc4ccccc4C3=O)o2)ccc1O	x	x	x	x	x	102*
O=C(O)c1ccccc1N=Nc1cc(-c2ccccc2)oc1O	x	x	x	x	x	101*
COc1c(Cl)ccc(Cl)c1C(=O)Nc1ccc(C)cc1	x	x	x	x	x	104*
COc1ccc(-c2[nH]ncc2-c2cnc(C)s2)c(O)c1	7	1	3	14	-2	6
COc1ccc(/C=C(\NC(=O)c2ccccc2)C(=O)NN)cc1OC	x	x	x	x	x	3
CCC(C)(C)n1nnnc1C(c1cc2ccc(OC)cc2[nH]c1=O)N1CCc2ccccc2C1 (stereo unspecified)	-14	78*	5	0	-9	2
